The source made the active and inactive calls.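 The calls were made as follows, unless noted: active = visual image review flags a hit and inhibition of aggregation exceeds 20%; inconclusive = visual hit but inhibition at or below 20%; inactive = no hit on visual image review.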
What was measured:
[1] = inhibitors of TNFa-induced NFkB p65 translocation, primary screen, imaging, HUVEC, MLSMR starter and 10KST1 sets (AID 438;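 active = inhibition above 20% together with a positive visual image hit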;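 also: compound added about 3h40 before a 20 min TNFalpha stimulation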;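 as to inhibition: signal is the nuclear over cytoplasmic p65 intensity ratio per well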); settings: HUVEC TNFa-induced p65 nuclear translocation; cell count: measured here: nuclei count (cytotoxicity indicator), at 2.08 µM; inhibition: at 2 µM, stronger effect = higher value, 0% TNFa-plus-vehicle, 100% no-TNFa wells
[2] = reduction of polyQ htt aggregates in cells – imaging, exon1htt(103Q)mCFP cells, high-content imaging, primary screen (AID 483); settings: exon1htt(103Q)mCFP cell line, aggregate imaging, at 2 µM; inhibition of aggregation: stronger effect = higher value; nuclei count: measured here: cell count, toxicity;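 also: compound exposure lasted 3 days before fixation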;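 as to nuclei count: percent of the per-plate median nuclei count of sample wells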
[3] = endothelial E-selectin expression blockers – imaging, HUVEC, immunofluorescence, MLSMR starter and 10KST1 sets, primary screen (AID 487;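 active = visually confirmed hit in the image check and inhibition above 20%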;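 as to inhibition: signal is fraction of cell area covered by stained E-selectin grains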;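 as to nuclei count: 100% = median nuclei count of all wells on the same plate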); settings: HUVEC TNFalpha-induced E-selectin immunofluorescence imaging, at 2 µM; inhibition: stronger effect = higher value; nuclei count: measured here: cell number, toxicity
[4] = molecular target: Voltage-gated potassium channel subunit beta-2 (Rattus norvegicus) (UniProt P62483); assay: inhibitors of rat Kvbeta2 reductase activity – biochemical, NADPH fluorescence, primary screen (AID 622;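 active = fluorescence slope higher than the sample average by over 3 SD, cut at about -0.22 in these data, passing the limit was not always enough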;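 also: slope of raw intensity against log time taken from 70 to 1610 s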); settings: recombinant KvBeta, 4-cyanobenzaldehyde reduction, at 10 µM, stronger effect = higher value
[5] = molecular target: Voltage-gated potassium channel subunit beta-2 (Rattus norvegicus) (UniProt P62483); assay: enhancers of rat Kvbeta2 NADPH turnover – biochemical, NADPH fluorescence, primary screen (AID 623;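 active = NADPH fluorescence slope more negative than the mean of all samples by about 3 SD, 99.7% confidence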;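 also: fluorescence intensity change per second fitted from 20 to 320 s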); settings: Recombinant KvBeta, NADPH fluorescence decrease slope, 10 min; at 10 µM; stronger effect = lower value
[6] = molecular target: Alpha-2C adrenergic receptor (Homo sapiens) (UniProt P18825); assay: compounds altering alpha2C-coupled GIRK flux – cell-based, HEK293 alpha2C/GIRK1/2, thallium flux, primary screen (AID 624;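 active = fluorescence slope after compound addition differing from the mean of all screened samples at 99.7% confidence, in either direction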;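 also: slope of fluorescence ratio to pre-addition baseline per second over 15 to 24 s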); settings: thallium flux BTC fluorescence, at 10 µM, actives lie on both sides
[7] = inhibitors of larval lipid processing in zebrafish, primary screen, whole organism, PED6 fluorescence, gall bladder and intestine (AID 686;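 active = a full or partial loss of lipid-probe fluorescence in the fish gall bladder, intestine or both, judged by eye; inactive = no fluorescence loss, or compound toxic to the fish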;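 also: larvae 5 to 7 days old with five fish per well; signal comes from phospholipase A2 cleavage of quenched PED6 carried via bile; overnight exposure to compound and PED6 before scoring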); settings: Zebrafish larvae PED6 lipid processing, fluorescence scoring; screened at 20 µM (by protocol)
Procedure, shortened: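 Test system – live zebrafish larvae aged 5-7 days, whole organism · Buffer or medium – E3 fish medium · Reagent – quenched phospholipase substrate PED6, 100 nM final, ingested by larvae · Doses – 20 µM single dose · Incubation – overnight compound and PED6 incubation · Technique – visual fluorescence microscopy scoring of gall bladder, gut · Read-out basis – visual per-well fluorescence inhibition score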

[8] = blockers of RIG-like receptor reporter activation – cell-based, Sendai virus stimulus, luciferase, 10K MLSCN set, TLR/RLR signaling modifier project, primary screen (AID 602276;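 active = inhibition at or above 50% at 10 µM; inactive = inhibition below 50%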;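 also: firefly luciferase from ISG56 promoter only with Renilla not read in this screen; 0% = Sendai virus plus DMSO and 100% = medium plus DMSO without virus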); settings: HEK293 RL24 IRF3 luciferase reporter, at 10 µM, stronger effect = higher value
[9] = TLR3 IRF3 reporter activation blockers – cell-based, poly I:C stimulus, luciferase, 10K MLSCN set, primary screen (AID 602277;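 active = inhibition of the reporter signal at or above 50%; inactive = inhibition below 50%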); settings: HEK293-TLR3 RL24 IRF3 luciferase reporter, at 10 µM, stronger effect = higher value

Sequence of Alpha-2C adrenergic receptor (Homo sapiens) (P18825 whole entry, looked up): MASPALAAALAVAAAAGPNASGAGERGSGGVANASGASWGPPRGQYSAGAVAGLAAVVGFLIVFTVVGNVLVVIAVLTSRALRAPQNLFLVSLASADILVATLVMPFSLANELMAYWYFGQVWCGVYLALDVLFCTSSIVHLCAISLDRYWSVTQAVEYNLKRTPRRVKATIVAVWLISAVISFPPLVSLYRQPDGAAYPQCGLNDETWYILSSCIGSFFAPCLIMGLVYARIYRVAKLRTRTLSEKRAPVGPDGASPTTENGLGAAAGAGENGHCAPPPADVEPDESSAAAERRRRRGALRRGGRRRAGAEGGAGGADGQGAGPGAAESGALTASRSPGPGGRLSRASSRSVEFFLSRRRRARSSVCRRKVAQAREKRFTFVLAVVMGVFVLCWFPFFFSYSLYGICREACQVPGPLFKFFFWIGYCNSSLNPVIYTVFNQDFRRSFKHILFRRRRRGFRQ
Sequence of Voltage-gated potassium channel subunit beta-2 (Rattus norvegicus) (P62483 whole entry, looked up): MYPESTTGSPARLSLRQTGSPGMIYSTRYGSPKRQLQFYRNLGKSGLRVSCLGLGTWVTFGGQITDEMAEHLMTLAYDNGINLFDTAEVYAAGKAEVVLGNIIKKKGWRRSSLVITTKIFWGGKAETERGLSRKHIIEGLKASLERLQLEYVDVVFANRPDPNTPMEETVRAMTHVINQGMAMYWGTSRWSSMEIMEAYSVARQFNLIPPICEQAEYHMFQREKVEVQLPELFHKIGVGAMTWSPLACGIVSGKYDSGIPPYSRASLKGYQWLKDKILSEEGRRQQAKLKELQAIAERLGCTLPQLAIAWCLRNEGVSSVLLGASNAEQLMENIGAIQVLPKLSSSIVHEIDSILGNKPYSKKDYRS

SMILES | cell count [1] | inhibition [1] | inhibition of aggregation [2] | nuclei count [2] | inhibition [3] | nuclei count [3] | fluorescence slope [4] | NADPH fluorescence slope [5] | slope [6] | outcome [7] | inhibition [8] | inhibition [9]
COC(=O)CCN(C(=O)c1ccc2c(c1)OCO2)c1ccccn1 | 730 | 2.9% (inactive) | -10.6% (inactive) | 98.2% | -0.1% (inactive) | 89.7% | -0.4 (inactive) | -4.5e-06 (inactive) | 0.00511 (inactive) | inactive | 17.3% (inactive) | 18% (inactive)
CCOC(=O)N1CCC(NC(=O)Cn2cc3c(n2)CCC(C)C3)CC1 (centres undefined) | 420 | -11.9% (inactive) | 0.7% (inactive) | 108% | -5.4% (inactive) | 101% | -0.479 (inactive) | 1.7e-05 (inactive) | 0.0047 (inactive) | inactive | -10.4% (inactive) | -9.33% (inactive)
Cc1ccc2nc3c(cc2c1)CN(Cc1ccco1)C(=NCC1CCCO1)S3 (centres undefined) | 543 | 0.7% (inactive) | 28.7% (inactive) | 82.4% | -2.1% (inactive) | 106% | -0.372 (inactive) | -6.6e-05 (inactive) | 0.00724 (inactive) | inactive | 13.9% (inactive) | 11.5% (inactive)
COc1ccc(C2C(C(=O)c3sc(C)nc3C)=C(O)C(=O)N2CCN(C)C)cc1 (centres undefined) | 560 | 13.4% (inactive) | 6.9% (inactive) | 110% | -15.4% (inactive) | 123% | -0.335 (inactive) | -6.7e-05 (inactive) | 0.00568 (inactive) | inactive | 10.9% (inactive) | 9.69% (inactive)
O=C(NC1CCCCC1NC(=O)c1ccco1)c1ccco1 (centres undefined) | 726 | 10.2% (inactive) | -7.6% (inactive) | 108% | 65.3% (inactive) | 112% | -0.384 (inactive) | -1.6e-05 (inactive) | 0.00439 (inactive) | inactive | -10.8% (inactive) | -8.21% (inactive)
Cc1nnc(NC(=O)C2CCCO2)s1 (centres undefined) | 345 | 5.2% (inactive) | -9.5% (inactive) | 97.4% | -105% (inactive) | 104% | -0.467 (inactive) | -4.2e-05 (inactive) | 0.00593 (inactive) | active; weak signal in gallbladder only | 6.24% (inactive) | 6.47% (inactive)
CC(C)(C)n1ncc2c(=O)n(CC(=O)NCc3ccccc3)cnc21 | 615 | 2.4% (inactive) | 0.5% (inactive) | 82.4% | -117% (inactive) | 104% | -0.296 (inactive) | -1.3e-05 (inactive) | 0.00536 (inactive) | inactive | -28.3% (inactive) | 69.7% (active)
COc1ccc(-n2ncc3c(NCc4cccs4)ncnc32)cc1 | 424 | 3.9% (inactive) | -20.1% (inactive) | 98.4% | -94.5% (inactive) | 106% | -0.36 (inactive) | -2e-06 (inactive) | 0.00593 (inactive) | inactive | -24.5% (inactive) | -70.4% (inactive)
O=C(Nc1ccc(NC(=O)C2CC2)cn1)c1ccccc1Cl | 745 | 2.6% (inactive) | -13% (inactive) | 104% | -79% (inactive) | 113% | -0.316 (inactive) | -8e-07 (inactive) | 0.00552 (inactive) | inactive | -65.9% (inactive) | -212% (inactive)
CCOC(=O)N1CCN(C(=O)c2cnn(-c3ccccc3)c2NC(=O)c2ccccc2F)CC1 | 397 | 12.1% (inactive) | 1.7% (inactive) | 117% | -69.8% (inactive) | 106% | -0.34 (inactive) | -3.7e-05 (inactive) | 0.00614 (inactive) | inactive | 16% (inactive) | 17.2% (inactive)
CC(C)n1nnnc1SCC(=O)Nc1ccccc1N1CCOCC1 | 539 | -8% (inactive) | -6.6% (inactive) | 104% | -38.2% (inactive) | 112% | -0.451 (inactive) | -6.8e-05 (inactive) | 0.00614 (inactive) | inactive | 10.2% (inactive) | 11.6% (inactive)
COC(=O)c1ccccc1NC(=O)CN1CCC(n2nnc3cc(F)ccc32)CC1 | 488 | 6% (inactive) | -5.5% (inactive) | 103% | 35% (inactive) | 91.3% | -0.453 (inactive) | -4.1e-05 (inactive) | 0.00532 (inactive) | inactive | 15.8% (inactive) | 25.9% (inactive)
Cc1cc(Br)c(S(=O)(=O)n2nnc3ccccc32)cc1C | 608 | -4.5% (inactive) | 3.7% (inactive) | 81.9% | 29% (inactive) | 107% | -0.326 (inactive) | 2.1e-05 (inactive) | 0.00509 (inactive) | inactive | 13.1% (inactive) | 12.1% (inactive)
Cc1ccc(F)cc1NC(=O)C1CCCN(c2ncccn2)C1 (centres undefined) | 692 | -7.8% (inactive) | -34.5% (inactive) | 117% | -56.9% (inactive) | 118% | -0.357 (inactive) | -1.9e-05 (inactive) | 0.00523 (inactive) | inactive | 7.51% (inactive) | 9.04% (inactive)
COCc1nnc(SCC(=O)NC(C)c2ccccc2)n1-c1ccccc1 (centres undefined) | 308 | -1.1% (inactive) | 5.8% (inactive) | 94.3% | -18.5% (inactive) | 101% | -0.434 (inactive) | -3.6e-05 (inactive) | 0.00455 (inactive) | inactive | 14.7% (inactive) | 14.9% (inactive)
COc1cc2c(cc1NC(=O)CSc1nnc(Cc3cccs3)n1C)oc1ccccc12 | 368 | 4.7% (inactive) | 9.3% (inactive) | 104% | -30.5% (inactive) | 112% | -0.45 (inactive) | -0.000107 (inactive) | 0.00401 (inactive) | inactive | 13.9% (inactive) | 5.76% (inactive)
Cc1cc(NC(=O)CSc2nc(C3CC3)nc3sc4c(c23)CCC(C)C4)no1 (centres undefined) | 321 | -1.3% (inactive) | 0.7% (inactive) | 75.3% | -43% (inactive) | 113% | -0.394 (inactive) | -5.2e-05 (inactive) | 0.00786 (inactive) | inactive | -13.4% (inactive) | -24.3% (inactive)
O=C(c1cc2nc(-c3ccco3)cc(C(F)(F)F)n2n1)N1CCN(c2ccccn2)CC1 | 746 | -10.5% (inactive) | 2.8% (inactive) | 101% | 32.7% (inactive) | 107% | -0.357 (inactive) | -6.7e-05 (inactive) | 0.00309 (inactive) | inactive | 10.1% (inactive) | -6.91% (inactive)
O=C(c1cnc2sccn2c1=O)N1CCc2ccccc2C1 | 438 | -3% (inactive) | 4.4% (inactive) | 86.1% | -376% (inactive) | 102% | -0.398 (inactive) | -5.3e-05 (inactive) | 0.00452 (inactive) | inactive | -4.13% (inactive) | 99% (active)
CCn1cnc2sc(C(=O)Nc3ccc4c(c3)OCO4)c(C)c2c1=O | 473 | -14.7% (inactive) | 7.4% (inactive) | 102% | -47.6% (inactive) | 90.6% | -0.361 (inactive) | -7e-05 (inactive) | 0.00678 (inactive) | inactive | -47.3% (inactive) | -111% (inactive)
CCOC(=O)CC(=O)CSc1nc(-c2cccnc2)ccc1C#N | 908 | 11.4% (inactive) | -23.5% (inactive) | 87.2% | -90.5% (inactive) | 128% | -0.0463 (active) | -1.8e-05 (inactive) | 0.013 (active) | inactive | -15.8% (inactive) | -33.1% (inactive)
O=C(CN(Cc1ccc(F)cc1)C(=O)c1ccco1)NCc1ccc(F)cc1 | 357 | 6.8% (inactive) | 7% (inactive) | 90.9% | -382% (inactive) | 130% | -0.359 (inactive) | -3.4e-05 (inactive) | 0.00584 (inactive) | inactive | 14.4% (inactive) | 21.2% (inactive)
CC(=O)Nc1c(O)[nH]c2ccccc12 | 566 | -25.9% (inactive) | -9.8% (inactive) | 98.9% | -5.9% (inactive) | 102% | -0.414 (inactive) | -5.4e-05 (inactive) | 0.00575 (inactive) | inactive | 10.4% (inactive) | 16.8% (inactive)
CCc1nnc(NC(=O)CSc2nnc(-c3ccccc3OC)n2-c2ccccc2)s1 | 276 | -6.9% (inactive) | 14.1% (inactive) | 146% | -163% (inactive) | 128% | -0.396 (inactive) | -7.8e-05 (inactive) | 0.00574 (inactive) | inactive | 11.4% (inactive) | 8.06% (inactive)
COc1ccccc1OCCNC(=O)c1cccs1 | 333 | 4.3% (inactive) | 12.7% (inactive) | 97.7% | -31.8% (inactive) | 99% | -0.383 (inactive) | -5.1e-05 (inactive) | 0.00529 (inactive) | inactive | -16% (inactive) | -43% (inactive)
COCCCn1c(=N)c(C(=O)NCC2CCCO2)cc2c(=O)n3cccc(C)c3nc21 (centres undefined) | 587 | -8.8% (inactive) | -3.1% (inactive) | 78.6% | 28.1% (inactive) | 67.6% | -0.0296 (active) | -1.3e-05 (inactive) | 0.00471 (inactive) | inactive | 11.6% (inactive) | 21% (inactive)
c1cc2c(cc1C1CCCN1)OCCCO2 (centres undefined) | 411 | -7.9% (inactive) | -16.6% (inactive) | 116% | -44% (inactive) | 116% | -0.418 (inactive) | 1.8e-05 (inactive) | 0.00434 (inactive) | inactive | -9.84% (inactive) | -8.78% (inactive)
